In brackets after ≈: the same amount, converted by molar mass.
Tests used:
[1] = system: Aspergillus ochraceus; assay: Ratio of ketoconazole to compound for Aspergillus ochraceus ATCC 12066; type: functional
[2] = system: Salmonella typhimurium; assay: Antibacterial activity against Salmonella Typhimurium ATCC 13311 after 24 hrs by microdilution method; type: functional, Salmonella enterica subsp. enterica serovar Typhimurium; details: Salmonella enterica, ATCC 13311, 24 h
Summary of the method: (§1)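 Broth microdilution in 96-well plates. Bacterial suspensions were adjusted in sterile saline to 1.0 × 10⁵ CFU/ml, prepared daily and kept at 4 °C. Compound was added to LB broth with 1.0 × 10⁴ CFU per well and shaken at 160 rpm for 24 h at […] (so in the source). MIC is the lowest concentration with no visible growth under a binocular microscope. OD655 was also read. Duplicate, repeated three times.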

[3] = system: Talaromyces funiculosus; assay: Ratio of bifonazole to compound for Penicillium funiculosum ATCC 36839; type: functional
[4] = system: Aspergillus ochraceus; assay: Antifungal activity against Aspergillus ochraceus ATCC 12066 after 72 hrs by serial dilution technique; type: functional; details: ATCC 12066, 72 h
Summary of the method: (§2)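 Modified microdilution in 96-well plates. Fungi were kept on malt agar at 4 °C. Spores were washed off in sterile 0.85% saline with 0.1% Tween 80. Compounds were dissolved at 1 mg/ml in 5% DMSO with 0.1% Tween 80 and added to malt broth with inoculum. Plates were shaken at 160 rpm for 72 h at 28 °C. Duplicate, repeated three times.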

[5] = system: Talaromyces funiculosus; assay: Antifungal activity against Penicillium funiculosum ATCC 36839 after 72 hrs by serial dilution technique; type: functional; details: ATCC 36839, 72 h; summary of the method: as §2
[6] = system: Escherichia coli; assay: Antibacterial activity against Escherichia coli ATCC 35210 incubated for 24 hrs followed by serial sub-cultivation for 24 hrs by microdilution; type: functional; details: ATCC 35210, 24 h
Summary of the method: (§3)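 MBC: after the 24 h LB broth microdilution (1.0 × 10⁴ CFU per well, 160 rpm), wells were serially sub-cultured into fresh broth plates and incubated a further 24 h. MBC is the lowest concentration with no visible growth, taken as 99.5% killing of the original inoculum. Duplicate, repeated three times.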

[7] = system: Aspergillus niger; assay: Antifungal activity against Aspergillus niger ATCC 6275 after 72 hrs by serial dilution technique; type: functional; details: ATCC 6275, 72 h; summary of the method: as §2
[8] = system: Trichoderma viride; assay: Ratio of bifonazole to compound for Trichoderma viride IAM 5061; type: functional
[9] = system: Staphylococcus aureus; assay: Antibacterial activity against Staphylococcus aureus ATCC 6538 after 24 hrs by microdilution method; type: functional; details: ATCC 6538, 24 h; summary of the method: as §1
[10] = system: Staphylococcus aureus; assay: Antibacterial activity against Staphylococcus aureus ATCC 6538 incubated for 24 hrs followed by serial sub-cultivation for 24 hrs by microdilution method; type: functional; details: ATCC 6538, 24 h; summary of the method: as §3
[11] = system: Trichoderma viride; assay: Antifungal activity against Trichoderma viride IAM 5061 after 72 hrs by serial dilution technique; type: functional; details: IAM 5061, 72 h; summary of the method: as §2
[12] = system: Escherichia coli; assay: Antibacterial activity against Escherichia coli ATCC 35210 after 24 hrs by microdilution method; type: functional; details: ATCC 35210, 24 h; summary of the method: as §1
[13] = system: Aspergillus ochraceus; assay: Antifungal activity against Aspergillus ochraceus after 72 hrs by serial dilution technique
[14] = system: Penicillium ochrochloron; assay: Antifungal activity against Penicillium ochrochloron ATCC 9112 incubated for 72 hrs followed by serial sub-cultivation for 72 hrs by serial dilution technique; type: functional; details: ATCC 9112, 72 h
Summary of the method: (§4)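 MFC: material from 72 h malt broth microdilution wells was serially sub-cultured into fresh broth plates and incubated a further 72 h at 28 °C. Fungicidal concentration is taken from growth after sub-culture. Duplicate, repeated three times.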

[15] = system: Listeria monocytogenes; assay: Antibacterial activity against Listeria monocytogenes NCTC 7973 after 24 hrs by microdilution method; type: functional; details: NCTC 7973, 24 h; summary of the method: as §1
[16] = system: Penicillium ochrochloron; assay: Antifungal activity against Penicillium ochrochloron ATCC 9112 after 72 hrs by serial dilution technique; type: functional; details: ATCC 9112, 72 h; summary of the method: as §2
[17] = system: Salmonella typhimurium; assay: Antibacterial activity against Salmonella Typhimurium ATCC 13311 incubated for 24 hrs followed by serial sub-cultivation for 24 hrs by microdilution; type: functional, Salmonella enterica subsp. enterica serovar Typhimurium; details: Salmonella enterica, ATCC 13311, 24 h; summary of the method: as §3
[18] = system: Micrococcus flavus; assay: Antibacterial activity against Micrococcus flavus ATCC 10240 incubated for 24 hrs followed by serial sub-cultivation for 24 hrs by microdilution; type: functional; details: ATCC 10240, 24 h; summary of the method: as §3
[19] = system: Aspergillus ochraceus; assay: Antifungal activity against Aspergillus ochraceus ATCC 12066 incubated for 72 hrs followed by serial sub-cultivation for 72 hrs by serial dilution technique; type: functional; details: ATCC 12066, 72 h; summary of the method: as §4
[20] = system: Candida albicans; assay: Ratio of ketoconazole to compound for Candida albicans isolated from human; type: functional
[21] = system: Micrococcus flavus; assay: Antibacterial activity against Micrococcus flavus ATCC 10240 after 24 hrs by microdilution method; type: functional; details: ATCC 10240, 24 h; summary of the method: as §1
[22] = system: Enterococcus faecalis; assay: Antibacterial activity against Enterococcus faecalis isolated from human after 24 hrs by microdilution method; type: functional; summary of the method: as §1
[23] = system: Pseudomonas aeruginosa; assay: Antibacterial activity against Pseudomonas aeruginosa ATCC 27853 after 24 hrs by microdilution method; type: functional; details: ATCC 27853, 24 h; summary of the method: as §1
[24] = system: Bacillus cereus; assay: Antibacterial activity against clinical isolate of Bacillus cereus after 24 hrs by microdilution method; type: functional; summary of the method: as §1
[25] = system: Aspergillus niger; assay: Antifungal activity against Aspergillus niger ATCC 6275 incubated for 72 hrs followed by serial sub-cultivation for 72 hrs by serial dilution technique; type: functional; details: ATCC 6275, 72 h; summary of the method: as §4
[26] = system: Aspergillus niger; assay: Ratio of bifonazole to compound for Aspergillus niger ATCC 6275; type: functional
[27] = system: Pseudomonas aeruginosa; assay: Ratio of ampicillin MIC to compound MIC for Pseudomonas aeruginosa ATCC 27853; type: functional
[28] = system: Aspergillus flavus; assay: Antifungal activity against Aspergillus flavus ATCC 9643 after 72 hrs by serial dilution technique; type: functional; details: ATCC 9643, 72 h; summary of the method: as §2
[29] = system: Listeria monocytogenes; assay: Antibacterial activity against Listeria monocytogenes NCTC 7973 incubated for 24 hrs followed by serial sub-cultivation for 24 hrs by microdilution; type: functional; details: NCTC 7973, 24 h; summary of the method: as §3
[30] = system: Penicillium ochrochloron; assay: Ratio of bifonazole to compound for Penicillium ochrochloron ATCC 9112; type: functional
[31] = system: Aspergillus fumigatus; assay: Antifungal activity against Aspergillus fumigatus isolated from human incubated for 72 hrs followed by serial sub-cultivation for 72 hrs by serial dilution technique; type: functional; summary of the method: as §4
[32] = system: Aspergillus ochraceus; assay: Ratio of bifonazole to compound for Aspergillus ochraceus ATCC 12066; type: functional
[33] = system: Candida albicans; assay: Antifungal activity against Candida albicans isolated from human after 72 hrs by serial dilution technique; type: functional; summary of the method: as §2
[34] = system: Aspergillus flavus; assay: Antifungal activity against Aspergillus flavus ATCC 9643 incubated for 72 hrs followed by serial sub-cultivation for 72 hrs by serial dilution technique; type: functional; details: ATCC 9643, 72 h; summary of the method: as §4
[35] = system: Penicillium ochrochloron; assay: Ratio of ketoconazole to compound for Penicillium ochrochloron ATCC 9112; type: functional
[36] = system: Enterococcus faecalis; assay: Antibacterial activity against Enterococcus faecalis isolated from human incubated for 24 hrs followed by serial sub-cultivation for 24 hrs by microdilution; type: functional; summary of the method: as §3
[37] = system: Candida albicans; assay: Ratio of bifonazole to compound for Candida albicans isolated from human; type: functional
[38] = system: Trichoderma viride; assay: Antifungal activity against Trichoderma viride IAM 5061 incubated for 72 hrs followed by serial sub-cultivation for 72 hrs by serial dilution technique; type: functional; details: IAM 5061, 72 h; summary of the method: as §4
[39] = system: Bacillus cereus; assay: Antibacterial activity against clinical isolate of Bacillus cereus incubated for 24 hrs followed by serial sub-cultivation for 24 hrs by microdilution; type: functional; summary of the method: as §3
[40] = system: Pseudomonas aeruginosa; assay: Antibacterial activity against Pseudomonas aeruginosa ATCC 27853 incubated for 24 hrs followed by serial sub-cultivation for 24 hrs by microdilution; type: functional; details: ATCC 27853, 24 h; summary of the method: as §3
[41] = system: Talaromyces funiculosus; assay: Antifungal activity against Penicillium funiculosum ATCC 36839 incubated for 72 hrs followed by serial sub-cultivation for 72 hrs by serial dilution technique; type: functional; details: ATCC 36839, 72 h; summary of the method: as §4
[42] = system: Aspergillus fumigatus; assay: Ratio of ketoconazole to compound for Aspergillus fumigatus isolated from human; type: functional
[43] = system: Candida albicans; assay: Antifungal activity against Candida albicans isolated from human incubated for 72 hrs followed by serial sub-cultivation for 72 hrs by serial dilution technique; type: functional; summary of the method: as §4

Compound: CCNc1nc(C)c(C(=O)/C=C/c2cccc(Cl)c2)s1
- Ratio [1]: 10
- MIC [2]: 49.1 µM (≈ 15.1 µg/mL)
- Ratio [3]: 10
- MIC [4]: 65.3 µM (≈ 20 µg/mL)
- MIC [5]: 32.7 µM (≈ 10 µg/mL)
- MBC [6]: 65.3 µM (≈ 20 µg/mL)
- MIC [7]: 65.3 µM (≈ 20 µg/mL)
- Ratio [8]: 10
- MIC [9]: 98 µM (≈ 30.1 µg/mL)
- MBC [10]: 98 µM (≈ 30.1 µg/mL)
- MIC [11]: 32.7 µM (≈ 10 µg/mL)
- MIC [12]: 49.1 µM (≈ 15.1 µg/mL)
- MIC [13]: 32.7 µM (≈ 10 µg/mL)
- MFC [14]: 81.7 µM (≈ 25.1 µg/mL)
- MIC [15]: 98 µM (≈ 30.1 µg/mL)
- MIC [16]: 65.3 µM (≈ 20 µg/mL)
- MBC [17]: 65.3 µM (≈ 20 µg/mL)
- MBC [18]: 81.7 µM (≈ 25.1 µg/mL)
- MFC [19]: 81.7 µM (≈ 25.1 µg/mL)
- Ratio [20]: 10
- MIC [21]: 32.7 µM (≈ 10 µg/mL)
- MIC [22]: 49.1 µM (≈ 15.1 µg/mL)
- MIC [23]: 65.3 µM (≈ 20 µg/mL)
- MIC [24]: 49.1 µM (≈ 15.1 µg/mL)
- MFC [25]: 81.7 µM (≈ 25.1 µg/mL)
- Ratio [26]: 10
- Ratio [27]: 10
- MIC [28]: 65.3 µM (≈ 20 µg/mL)
- MBC [29]: 114 µM (≈ 35.1 µg/mL)
- Ratio [30]: 10
- MFC [31]: 65.3 µM (≈ 20 µg/mL)
- Ratio [32]: 10
- MIC [33]: 32.7 µM (≈ 10 µg/mL)
- MFC [34]: 81.7 µM (≈ 25.1 µg/mL)
- Ratio [35]: 10
- MBC [36]: 65.3 µM (≈ 20 µg/mL)
- Ratio [37]: 10
- MFC [38]: 65.3 µM (≈ 20 µg/mL)
- MBC [39]: 65.3 µM (≈ 20 µg/mL)
- MBC [40]: 81.7 µM (≈ 25.1 µg/mL)
- MFC [41]: 65.3 µM (≈ 20 µg/mL)
- Ratio [42]: 10
- MFC [43]: 65.3 µM (≈ 20 µg/mL)
